From PubChem BioAssay
Active and inactive are the calls of the source.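 How the source made its calls, unless noted: active means Her2 level under about 52% in both replicate screens, with viability over 70% of control (limit read from the data); inconclusive means Her2 under the limit in one screen only, or viability under 70%; inactive means Her2 level above the set limit.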

Assays:
[1] = Her2 expression decrease, cell viability multiplex – SKBR3 breast tumor cells, AlphaScreen, ATP viability, primary screen (AID 461); settings: SKBR3 Her2 protein level, 18-24 h, measured here: SKBR3 viability, ATP luminescence, at 10 µM;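 on Her2 level: lower value means less Her2 protein in the cells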;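 on viability: percent of carrier control wells set as 100% viability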
[2] = biological target: Receptor tyrosine-protein kinase erbB-2 (Homo sapiens) (UniProt P04626); assay: as above; settings: 18-24 h, at 10 µM, stronger effect = lower value
[3] = reduced viability of SK-BR-3 breast cancer cells – cell-based, 24 h, human, pilot screen (AID 572;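 active means viability at or below 10% of carrier control in both of two separate runs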;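 further: compound exposure lasted between 18 and 24 h rather than exactly 24 h; 100% = carrier-treated control wells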); settings: SK-BR-3 viability, CellTiter-Glo luminescence, at 10 µM, stronger effect = lower value
[4] = HUVEC growth inhibition – cell-based, human, primary screen (AID 575;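 active means viability at or below 30% in both replicate assays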;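 further: 100% = median of untreated cell wells with 0.1% DMSO on each plate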); settings: HUVEC proliferation, CellTiter-Glo luminescence, 72 h; at 10 µM; stronger effect = lower value
Outline: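 Test system: primary human umbilical vein endothelial cells. Quantity: 1250 cells/well. Compound: single 10 µM dose, 0.1% DMSO, from 5x medium stock. Timing: 72 h treatment at 37 °C. Detection: ATP-based CellTiter-Glo luminescent read. Benchmarks: vehicle and MePR control wells. Format: 384-well plates coated with collagen.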

[5] = H69AR cell proliferation blockers – human, duplicate replicates, primary screen (AID 580;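 active means viability at or under a set limit in both replicates, limit being median viability minus 3 SD, cut at about 48% in these data, passing the limit was not always enough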;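 further: 100% = mean luminescence of untreated wells and 0% = no signal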); settings: H69AR lung tumor cells viability, ATP luminescence, 72 h; at 10 µM; stronger effect = lower value
[6] = MRP1 drug-resistance reversers in H69AR cells – cell-based, doxorubicin co-treatment, pilot screen (AID 601;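 active means viability loss from added drug above about 55%, and viability with drug at most 40%, in both replicates, limit read from the data, passing the limit was not always enough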); settings: CellTiter-Glo, 72 h, at 10 µM; for differential viability (reversal): stronger effect = higher value
[7] = yeast transport mutant growth inhibition pilot in 384-well plates, post-Golgi transport modulator project (AID 636; in the data active means inhibition above about 31%); settings: absorbance 615 nm, about 18 h, stronger effect = higher value
[8] = growth suppression of yeast trafficking mutant, preliminary HTS, modulators of trafficking downstream of Golgi apparatus project, 1536-format plate, OD 615 nm (AID 637; in the data active means inhibition above about 30%); settings: yeast transport mutant growth, absorbance 615 nm, 18 h; stronger effect = higher value
[9] = H69AR cells + 2 uM doxorubicin, measured here: viability with 2 uM doxorubicin, stronger effect = lower value
[10] = H69AR cells, compound alone cytotoxicity

Receptor tyrosine-protein kinase erbB-2 (Homo sapiens), sequence (P04626 whole entry, looked up): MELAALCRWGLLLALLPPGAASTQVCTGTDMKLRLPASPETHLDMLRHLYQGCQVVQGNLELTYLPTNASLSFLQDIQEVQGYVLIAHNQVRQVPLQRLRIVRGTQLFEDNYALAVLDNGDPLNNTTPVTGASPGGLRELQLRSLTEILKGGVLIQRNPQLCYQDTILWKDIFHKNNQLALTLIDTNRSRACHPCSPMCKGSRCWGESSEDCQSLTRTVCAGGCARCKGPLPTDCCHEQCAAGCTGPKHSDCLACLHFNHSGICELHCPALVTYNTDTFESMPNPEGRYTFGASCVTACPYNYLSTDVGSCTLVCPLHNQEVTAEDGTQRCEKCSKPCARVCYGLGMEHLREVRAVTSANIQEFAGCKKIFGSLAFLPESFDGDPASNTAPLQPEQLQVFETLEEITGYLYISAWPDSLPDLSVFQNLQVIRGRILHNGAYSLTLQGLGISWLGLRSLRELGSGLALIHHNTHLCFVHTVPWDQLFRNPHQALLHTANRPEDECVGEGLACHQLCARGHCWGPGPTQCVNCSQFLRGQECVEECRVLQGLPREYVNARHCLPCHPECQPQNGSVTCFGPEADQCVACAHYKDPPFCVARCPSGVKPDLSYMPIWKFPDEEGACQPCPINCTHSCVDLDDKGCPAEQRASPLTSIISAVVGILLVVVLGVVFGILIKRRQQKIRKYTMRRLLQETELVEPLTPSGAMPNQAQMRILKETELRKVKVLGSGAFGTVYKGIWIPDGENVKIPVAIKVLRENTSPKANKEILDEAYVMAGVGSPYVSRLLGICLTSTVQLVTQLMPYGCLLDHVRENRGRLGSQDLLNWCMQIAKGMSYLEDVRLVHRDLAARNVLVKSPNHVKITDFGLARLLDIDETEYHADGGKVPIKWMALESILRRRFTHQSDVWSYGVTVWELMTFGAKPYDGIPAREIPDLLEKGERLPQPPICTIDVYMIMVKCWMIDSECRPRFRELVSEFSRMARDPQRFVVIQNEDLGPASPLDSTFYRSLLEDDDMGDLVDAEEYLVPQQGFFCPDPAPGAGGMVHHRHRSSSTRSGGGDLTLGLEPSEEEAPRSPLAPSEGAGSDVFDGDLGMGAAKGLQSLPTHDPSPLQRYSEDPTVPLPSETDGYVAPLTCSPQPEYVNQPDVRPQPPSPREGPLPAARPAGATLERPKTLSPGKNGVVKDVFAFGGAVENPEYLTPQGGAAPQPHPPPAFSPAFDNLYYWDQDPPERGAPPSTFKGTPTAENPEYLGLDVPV

Row | SMILES | viability [1] | Her2 level [2] | viability [3] | viability [4] | viability [5] | differential viability (reversal) ([6]; H69AR cells + 2 uM doxorubicin) | viability [6, 9] | viability [6, 10] | inhibition [7] | inhibition [8]
1 | Oc1ccc2[nH]cnc2c1CN1CCCCC1 | 113% | 110% (inactive) | 113% (inactive) | 107% (inactive) | 99.7% (inactive) | 7.21% (inactive) | 92.5% | 99.7% | -5.39% (inactive) | 3.28% (inactive)
2 | CC(NC(=O)Nc1ccccc1)C(c1cccs1)N1CCOCC1 (stereo not given) | 108% | 107% (inactive) | 108% (inactive) | 99.5% (inactive) | 110% (inactive) | 16.3% (inactive) | 93.5% | 110% | -0.38% (inactive) | 4.83% (inactive)
3 | Cc1nn(C)c(C)c1CN(C)C(=O)c1cc2nc(-c3ccco3)cc(C(F)(F)F)n2n1 | 77% | 94.5% (inactive) | 77% (inactive) | 109% (inactive) | 86.6% (inactive) | 0.655% (inactive) | 85.9% | 86.6% | 1.67% (inactive) | -9.33% (inactive)
4 | CSc1nc(C)c(C(=O)Nc2ccccc2)c(C)c1C#N | 100% | 76% (inactive) | 100% (inactive) | 91.7% (inactive) | 94.2% (inactive) | 6.57% (inactive) | 87.6% | 94.2% | -5.87% (inactive) | -3.39% (inactive)
5 | CCOc1ccc(-c2noc(-c3ccncc3)n2)cc1OCC | 99% | 108% (inactive) | 99% (inactive) | 119% (inactive) | 86.7% (inactive) | -3.94% (inactive) | 90.7% | 86.7% | -6.13% (inactive) | -1.61% (inactive)
6 | C[C@H](NC(=O)Nc1cccc(C(F)(F)F)c1)C(=O)O | 108% | 108% (inactive) | 108% (inactive) | 94.3% (inactive) | 93.2% (inactive) | 5.33% (inactive) | 87.9% | 93.2% | -3.07% (inactive) | 1.61% (inactive)
7 | CCC(=O)N1CCc2cc(Br)cc(S(=O)(=O)N3CCCCCC3)c21 | 88.5% | 87% (inactive) | 88.5% (inactive) | 97.2% (inactive) | 95.5% (inactive) | 2.03% (inactive) | 93.4% | 95.5% | -3.03% (inactive) | 4.91% (inactive)
8 | O=S(=O)(NCCCCCNS(=O)(=O)c1ccccc1)c1ccccc1 | 92.5% | 90.5% (inactive) | 92.5% (inactive) | 112% (inactive) | 93.2% (inactive) | -13.4% (inactive) | 107% | 93.2% | -4% (inactive) | -3.39% (inactive)
9 | COc1cc(C(=O)OCC(=O)N(C)Cc2ccccc2)cc(OC)c1OC | 106% | 96.5% (inactive) | 106% (inactive) | 103% (inactive) | 94.8% (inactive) | -2.6% (inactive) | 97.4% | 94.8% | -5.34% (inactive) | 0.79% (inactive)
10 | CCCN(CCC)S(=O)(=O)c1ccc(NS(C)(=O)=O)cc1 | 110% | 124% (inactive) | 110% (inactive) | 98.2% (inactive) | 105% (inactive) | 6.41% (inactive) | 99% | 105% | -1.18% (inactive) | -5.83% (inactive)
11 | CC(=O)c1c(C)[nH]c(C(=O)Nc2ccc3c(c2)OCCO3)c1C | 102% | 92% (inactive) | 102% (inactive) | 86.1% (inactive) | 92.9% (inactive) | 18.1% (inactive) | 74.8% | 92.9% | -0.26% (inactive) | 2.42% (inactive)
12 | O=C(c1c(F)cccc1F)N(Cc1ccccn1)C1CCCC1 | 78% | 108% (inactive) | 78% (inactive) | 106% (inactive) | 93.6% (inactive) | 4.68% (inactive) | 88.9% | 93.6% | 3.6% (inactive) | 26.3% (inactive)
13 | Nc1nc(N2C(=O)C3CC=CCC3C2=O)nn1-c1ccccc1 (stereo not given) | 101% | 130% (inactive) | 101% (inactive) | 105% (inactive) | 98.7% (inactive) | 2.73% (inactive) | 96% | 98.7% | 1.3% (inactive) | -12.2% (inactive)
14 | CCOc1ccc(C2C=C(c3ccc(F)cc3)Nc3ncnn32)cc1 (stereo not given) | 91.5% | 87% (inactive) | 91.5% (inactive) | 81.2% (inactive) | 82.2% (inactive) | 3.07% (inactive) | 79.1% | 82.2% | -4.42% (inactive) | 9.34% (inactive)
15 | O=C(Nc1nc(-c2ccccc2)cs1)C1CCCCN1S(=O)(=O)c1ccccc1 (stereo not given) | 100% | 80% (inactive) | 100% (inactive) | 71.5% (inactive) | 73.8% (inactive) | -18.2% (inactive) | 92% | 73.8% | -0.13% (inactive) | 11.4% (inactive)
16 | CC1(C)Cc2noc(N)c2C(C)(C)N1OC(=O)c1ccccc1 | 107% | 132% (inactive) | 107% (inactive) | 104% (inactive) | 107% (inactive) | 21.2% (inactive) | 86.2% | 107% | 0% (inactive) | -5.4% (inactive)
17 | Cc1cccc(Cn2c(=O)n(Cc3ccco3)c(=O)c3ccccc32)c1 | 87% | 97.5% (inactive) | 87% (inactive) | 100% (inactive) | 92.5% (inactive) | -9.65% (inactive) | 102% | 92.5% | -2.11% (inactive) | 1.15% (inactive)
18 | COc1cccc(NC(=O)N2CCCC2C(=O)NC(C)C)c1 (stereo not given) | 112% | 78% (inactive) | 112% (inactive) | 82.6% (inactive) | 99.1% (inactive) | 11.2% (inactive) | 87.8% | 99.1% | -5.07% (inactive) | 9.51% (inactive)
19 | CCn1c(SC)nc2c(c1=O)SC(C)C2 (stereo not given) | 111% | 110% (inactive) | 111% (inactive) | 113% (inactive) | 98.4% (inactive) | 17.2% (inactive) | 81.2% | 98.4% | -4.67% (inactive) | 1.8% (inactive)
20 | CCN(CC)C(=O)C1CCCN(Cc2ccc(N(C)C)cc2)C1 (stereo not given) | 90.5% | 96.5% (inactive) | 90.5% (inactive) | 100% (inactive) | 89.5% (inactive) | -3.46% (inactive) | 93% | 89.5% | -1.82% (inactive) | -4.75% (inactive)
21 | CCOC(=O)CNC(=O)CSc1nc(N)cc(N)n1 | 92% | 96% (inactive) | 92% (inactive) | 113% (inactive) | 96.7% (inactive) | 0.07% (inactive) | 96.6% | 96.7% | -4.27% (inactive) | -9.84% (inactive)
22 | CCOC(=O)CSc1nnc(NC(=O)c2cccc(S(=O)(=O)N3CCCCC3)c2)s1 | 94% | 87.5% (inactive) | 94% (inactive) | 79.6% (inactive) | 101% (inactive) | 9.55% (inactive) | 91.2% | 101% | -3.03% (inactive) | -1.67% (inactive)
23 | CCOc1ccc(Cl)cc1S(=O)(=O)N1CCCC1 | 100% | 94.5% (inactive) | 100% (inactive) | 101% (inactive) | 88.8% (inactive) | -5.74% (inactive) | 94.5% | 88.8% | -4.34% (inactive) | -1.11% (inactive)
24 | O=C1CSC(c2cn(-c3ccccc3)nc2-c2ccccc2)N1Cc1ccco1 (stereo not given) | 97% | 110% (inactive) | 97% (inactive) | 63.1% (inactive) | 88.3% (inactive) | 17.7% (inactive) | 70.6% | 88.3% | 0.92% (inactive) | 3.55% (inactive)
25 | O=S(=O)(Nc1nc2ccccc2nc1NCc1ccco1)c1ccc(Cl)cc1 | 94% | 103% (inactive) | 94% (inactive) | 69.6% (inactive) | 65.3% (inactive) | -4.42% (inactive) | 69.8% | 65.3% | -4.42% (inactive) | 4.83% (inactive)
26 | CN(C(=O)c1ccc2c(=O)n3c(nc2c1)CCCCC3)c1ccccc1 | 96.5% | 91% (inactive) | 96.5% (inactive) | 97.5% (inactive) | 102% (inactive) | 0.655% (inactive) | 101% | 102% | -7.26% (inactive) | 2.54% (inactive)
27 | CCOC(=O)c1sc(=NC(=O)c2ccc(OC)c(OC)c2)n(C)c1C | 121% | 84% (inactive) | 121% (inactive) | 108% (inactive) | 65% (inactive) | -6.65% (inactive) | 71.7% | 65% | -5.06% (inactive) | -0.16% (inactive)
28 | Cc1ccc(CSC2=NCCN2C(=O)C2CC2)cc1 | 100% | 88% (inactive) | 100% (inactive) | 83.3% (inactive) | 97% (inactive) | 10.7% (inactive) | 86.3% | 97% | -8.11% (inactive) | 8.57% (inactive)
29 | CC/C(O)=C(/C#N)c1nnc2n1CCCCC2 | 100% | 84% (inactive) | 100% (inactive) | 101% (inactive) | 97.4% (inactive) | 10.8% (inactive) | 86.5% | 97.4% | -4.68% (inactive) | -5.71% (inactive)
